Bioassay records (PubChem BioAssay)
Only some compounds are listed: those with a hit (about 2% of all), similar ones and a draw of the others.
LGR2 inh – blocks bursicon-induced cAMP signaling via Drosophila LGR2; HEK293 LGR2, CRE-luciferase, bursicon-stimulated, 4 h; inhibition, % at 9.99 µM; 380,000 tested, 0.35% active; AID 720647;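 active = drop in luminescence signal, shown as inhibition above about 50% in the replicate tests, limit read from the data, passing the limit was not always enough; inconclusive = probably only some replicates passing the limit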;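 also: agonist challenge used bursicon conditioned medium at about half maximal strength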
Xi reactivation – reactivates the inactive X chromosome in mouse fibroblasts; XiGFP mouse fibroblasts, % GFP-positive cells imaging, 3 d; cells co-treated with 5-aza-dC sensitizer; scaled so ellipticine positive control = 100%; activation, % at 7.58 µM; 360,000 tested, 0.055% active;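 active = mean normalized replicate activation at least 10% and every replicate at or above 10%; inconclusive = only one of the two criteria met; inactive = mean below 10% and not all replicates reach 10%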
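Material: XiGFP fibroblasts, SV40-immortalized. Buffer or medium: DMEM plus 5-aza-dC sensitizer. Compound: single concentration per compound, delivered by pin transfer. Times: 3 days compound exposure. Controls: ellipticine 6 µM.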
TROY NFkB inh – blocks TROY-dependent signaling in reporter cells. Q293 LMP1-TROYcd NF-kB luciferase reporter, 4 h. inhibition, % at 10 µM. 360,000 tested, 0.98% active. AID 1347056;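 active = compounds whose plate-normalised and pattern-corrected inhibition of the luciferase reporter signal at the single screening dose is 50% or more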
CaV13 FRET inh – Primary screen for inhibitors of IQ motif and Ca2+-dependent inactivation inhibitor domain binding in CACNA1D, Förster resonance energy transfer in living cells, …; HEK cells, CFP/YFP FRET ICDI-IQ, plate reader, 10 min; percent FRET-ratio fall versus neutral wells; inhibition, % at 12.3 µM; 340,000 tested, 0.098% active;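 active = mean replicate inhibition of at least 30% and at least 1% of replicates passing that level; inconclusive = only one of the two criteria is met; inactive = neither criterion is met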
TWEAK Fn14 block – inhibitors of TWEAK-Fn14 interaction signaling; TWEAK-stimulated Fn14 reporter cells, luciferase luminescence, 8 h; inhibition, % at 10 µM; 360,000 tested, 2% active; AID 1159606; in the data active = inhibition above about 50%
Of the large screens only hits and unclear results are named; the others gave an inactive call.

c1ccc(-n2nnc3c(N4CCOCC4)ncnc32)cc1	LGR2 inh 83, TWEAK Fn14 block 87 (no result: Xi reactivation)
CC(=O)c1ccc(NC(=O)CN2CCOCC2)cc1	TWEAK Fn14 block 110
CC(C)OCCCNC(=O)c1cc(-c2cccnc2)nc2ccccc12	none
CC1=NN(c2cccc(C(=O)O)c2)C(=O)/C1=C\C=C/c1ccccc1	LGR2 inh inconclusive, TROY NFkB inh 54, TWEAK Fn14 block 91
Cc1cccc2cc(/C=N/NC(=O)c3ccccc3O)c(Cl)nc12	TROY NFkB inh 57 (no result: LGR2 inh)
S=C(Nc1ccccc1)Nc1ccc(OCc2ccc(Cl)cc2Cl)cc1	TROY NFkB inh 81 (no result: LGR2 inh, Xi reactivation)
COc1ccc(S(=O)(=O)N2CCC(NC(=O)C3CCCCC3)CC2)cc1	TWEAK Fn14 block 80
CO[C@@H]1CN(C)C(=O)c2cc(NC(=O)C3CC3)ccc2OC[C@H](C)N(C(=O)c2cnccn2)C[C@@H]1C	none (no result: TROY NFkB inh, CaV13 FRET inh, TWEAK Fn14 block)
COc1cc(C)cc(C(=O)C=Cc2ccccc2)c1O	none
CC1(C)CC1C(=O)Nc1ccc([N+](=O)[O-])cc1Br (configuration not stated)	none (no result: Xi reactivation)
O=C(Nc1ccc([N+](=O)[O-])cc1)C1CC1(c1ccccc1)c1ccccc1 (configuration not stated)	TROY NFkB inh 69.9
COc1ccc(OC)c(NC(=O)Nc2ccc(O)c3ccccc23)c1	TWEAK Fn14 block 89.7 (no result: LGR2 inh)
O=C(Nc1ccc(Cl)c(Cl)c1)N[C@@H]1CC[C@H](CCn2cc(C3CCCC3)nn2)O[C@@H]1CO	none (no result: TROY NFkB inh, CaV13 FRET inh, TWEAK Fn14 block)
Cc1cccnc1Nc1nc(-c2ccccn2)cs1	TWEAK Fn14 block 101 (no result: LGR2 inh, Xi reactivation, CaV13 FRET inh)
CC(C)(C)c1ccc(C(=O)O/N=C(\N)c2ccccn2)cc1	LGR2 inh 102, TROY NFkB inh 89, TWEAK Fn14 block 103
CCc1ccc(C(=O)NC(=S)Nc2ccc(N3CCOCC3)cc2)cc1	TROY NFkB inh 53
C[C@H]1CN([C@@H](C)CO)C(=O)c2cc(NS(C)(=O)=O)ccc2O[C@@H]1CN(C)C(=O)Nc1ccc(C(F)(F)F)cc1	none (no result: TROY NFkB inh, CaV13 FRET inh, TWEAK Fn14 block)
Cc1ccnc(Nc2nc(-c3ccccc3)cs2)c1	TWEAK Fn14 block 53
CO[C@@H]1CN(C)C(=O)c2cc(NC(C)=O)ccc2OC[C@H](C)N(CCC(F)(F)F)C[C@@H]1C	none (no result: TROY NFkB inh, CaV13 FRET inh, TWEAK Fn14 block)
O=C(NNc1cc(N2CCCC2)nc(N2CCCC2)n1)c1ccc([N+](=O)[O-])cc1	CaV13 FRET inh 64
Cc1ccc2nc(-c3ccc4c(c3)OCCO4)cn2c1	LGR2 inh 91, TROY NFkB inh 78, TWEAK Fn14 block 101
Brc1cccc(-c2nnc(SCc3nc4ccccc4[nH]3)o2)c1	none (no result: LGR2 inh, Xi reactivation)
Cc1cccc(C(P(=O)(c2ccccc2)c2ccccc2)P(=O)(c2ccccc2)c2ccccc2)n1	TWEAK Fn14 block 79
CN(CC(=O)Nc1ccccc1Cl)C(=O)COC(=O)c1nc(Cl)c(Cl)c(Cl)c1Cl	TROY NFkB inh 53.5, TWEAK Fn14 block 86.4
C[C@@H]1CN([C@@H](C)CO)C(=O)c2cc(NC(=O)Nc3cccc4ccccc34)ccc2O[C@@H](C)CCCCO[C@H]1CN(C)CC1CCCCC1	none (no result: TROY NFkB inh, CaV13 FRET inh, TWEAK Fn14 block)
Cn1c(/C=C/c2ccc(Br)cc2)c([N+](=O)[O-])c(=O)n(C)c1=O	TWEAK Fn14 block 63.0
O=C(C[C@H]1C[C@@H]2c3cc(NS(=O)(=O)c4ccc(F)cc4)ccc3O[C@@H]2[C@@H](CO)O1)NCc1ccncc1	none (no result: TROY NFkB inh, CaV13 FRET inh, TWEAK Fn14 block)
O=C(Nc1nc2ccccc2s1)c1ccc(N2CCCCC2)c([N+](=O)[O-])c1	TWEAK Fn14 block 81 (no result: LGR2 inh)
Cc1cccc(C(=O)NCC(=O)OCC(=O)c2cc(C)n(CC3CCCO3)c2C)c1 (configuration not stated)	TROY NFkB inh 80, TWEAK Fn14 block 59
Brc1csc(/C=N/Nc2nc3ccccc3s2)c1	none (no result: Xi reactivation)
C/C(=N\NC(=O)c1ccccc1Cl)c1ccccn1	none
C[C@@H]1CCCCO[C@H](CN(C)C(=O)Nc2ccc(F)cc2)[C@H](C)CN([C@H](C)CO)C(=O)c2cc(NS(=O)(=O)c3ccccc3)ccc2O1	none (no result: TROY NFkB inh, CaV13 FRET inh, TWEAK Fn14 block)
Cc1c[n+](CC(=O)c2ccccc2)cs1	TWEAK Fn14 block 90
CCCSc1nsc(NC(=O)C(c2ccccc2)c2ccccc2)n1	TROY NFkB inh 55 (no result: LGR2 inh, Xi reactivation, CaV13 FRET inh)
Cc1noc(C)c1NC(=O)NCC[C@@H]1CC[C@H](NC(=O)c2ccc(F)cc2)[C@H](CO)O1	none (no result: TROY NFkB inh, CaV13 FRET inh, TWEAK Fn14 block)
C[C@@H]1CN([C@@H](C)CO)C(=O)c2c(c3ccccc3n2C)-c2ccccc2CO[C@@H]1CN(C)CC1CC1	none (no result: TROY NFkB inh, CaV13 FRET inh, TWEAK Fn14 block)
COc1ccc(CN(C)C(=O)c2ccc(OCC(=O)Nc3cccc(C(F)(F)F)c3)c(OC)c2)c(OC)c1	none
Cc1ccc2cc(/C=N/NC(=O)c3ccccc3O)c(Cl)nc2c1	TROY NFkB inh 65
N/C(=N\OC(=O)c1ccc(Br)o1)c1ccccn1	LGR2 inh 74, TROY NFkB inh 51, TWEAK Fn14 block 60
COc1ccccc1S(=O)(=O)N[C@@H]1C=C[C@H](CC(=O)NCc2cc(F)cc(F)c2)O[C@H]1CO	none (no result: TROY NFkB inh, CaV13 FRET inh, TWEAK Fn14 block)
CCCNC(=O)[C@@H]1[C@@H](CO)[C@@H]2Cn3c(ccc(-c4ccccc4F)c3=O)[C@H]1N2S(C)(=O)=O	none (no result: TROY NFkB inh, CaV13 FRET inh, TWEAK Fn14 block)
COc1ccc(OC)c(C(=O)C(=O)c2cc(OC)ccc2OC)c1	none
C/C(=N/NC(=O)c1cc(C2CC2)[nH]n1)c1cccs1	TWEAK Fn14 block 89 (no result: LGR2 inh, Xi reactivation)
COCC(=O)N1CC2(C1)CN(Cc1ccccc1F)[C@H](CO)c1[nH]c3cc(OC)ccc3c12	none (no result: TROY NFkB inh, CaV13 FRET inh, TWEAK Fn14 block)
Cc1cccc(C(O)C(O)c2cccc(C)n2)n1 (configuration not stated)	none
COc1ccccc1CNC(=O)C[C@@H]1CC[C@H](NC(=O)CC2CC2)[C@@H](CO)O1	none (no result: TROY NFkB inh, CaV13 FRET inh, TWEAK Fn14 block)
CCN(CC)c1ccc(/C=N/Nc2nc3ccccc3[nH]2)cc1	TWEAK Fn14 block 95.4
CC(C)CC(=O)/C(=C\c1ccc(Cl)cc1Cl)n1cncn1	TROY NFkB inh 74, TWEAK Fn14 block 106 (no result: LGR2 inh, Xi reactivation, CaV13 FRET inh)
C=CCn1c(SCC(=O)Nc2sccc2C(N)=O)nc2sc(C)c(C)c2c1=O	TROY NFkB inh 51 (no result: LGR2 inh, Xi reactivation)
C(=N\Nc1nc2ccccc2s1)/c1ccccn1	LGR2 inh 104 (no result: TROY NFkB inh, TWEAK Fn14 block)
COC(=O)c1ccsc1NC(=O)CCS(=O)(=O)c1ccc(Cl)cc1	none
O=C(Nc1cccnc1)c1cc(-c2ccc3c(c2)OCO3)on1	LGR2 inh 62.7, TWEAK Fn14 block 76.8 (no result: Xi reactivation)
